The values that follow come from ChEMBL document CHEMBL1132971, “New azolidinediones as inhibitors of protein tyrosine phosphatase 1B with antihyperglycemic properties” (J Med Chem, 2000).

pIC50: −log10 of the molar value.

Experiment [1] deals with Mus musculus. In words: Evaluated for their ability to decrease plasma insulin levels in mouse at a dose 100 mg/kg/day, *p indicates <0.05. It counts as functional. Summed up: (§1)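 Diabetic db/db or ob/ob mice dosed orally once daily for 4 days. Plasma glucose and insulin reported as percent change from a vehicle-treated group. 4-6 mice per group. Significance set at p < 0.05 or p < 0.01 versus vehicle; NS means generally less than -15% change.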

The target of experiment [2] is T1, Tyrosine-protein phosphatase non-receptor type 1 (Rattus norvegicus, UniProt P20417).
T1 sequence (P20417 whole entry): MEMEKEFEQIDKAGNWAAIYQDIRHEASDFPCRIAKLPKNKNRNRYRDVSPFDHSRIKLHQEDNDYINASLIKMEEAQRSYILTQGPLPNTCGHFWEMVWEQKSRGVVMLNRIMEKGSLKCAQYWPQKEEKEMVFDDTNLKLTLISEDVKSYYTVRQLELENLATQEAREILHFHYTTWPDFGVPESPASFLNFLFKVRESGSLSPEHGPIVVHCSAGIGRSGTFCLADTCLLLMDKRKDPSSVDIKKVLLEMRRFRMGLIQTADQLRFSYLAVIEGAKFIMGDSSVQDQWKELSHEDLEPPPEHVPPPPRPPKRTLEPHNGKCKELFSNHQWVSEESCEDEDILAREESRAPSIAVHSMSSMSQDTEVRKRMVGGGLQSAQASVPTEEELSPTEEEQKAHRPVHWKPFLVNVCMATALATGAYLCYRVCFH
In words: Inhibition of PTPase activity using recombinant r-PTP1B as the enzyme and IR-triphosphopeptide as substrate. Summed up: (§2)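 Rat recombinant PTP1B in 33 mM TRIS-HCl, 2 mM EDTA, 50 mM β-mercaptoethanol, pH 7.4 (about 1000-2000 nmol/min/mg). Preincubated 10 min at 37 °C with or without compound in HEPES buffer pH 7.4. Released phosphate read by malachite green-ammonium molybdate at 650 nm against a phosphate standard. Quadruplicates. IC50 by four-parameter logistic fit.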

Experiment [3] deals with T2, Tyrosine-protein phosphatase non-receptor type 1 (Rattus norvegicus) (UniProt P20417).
T2 sequence (whole entry): T1 sequence (P20417 whole entry)
In words: Inhibition of PTPase (PTP1B) activity in rat hepatic membrane at 50 uM concentration, using pNPP as the substrate. It counts as cell membranes. To be noted: Liver. The method, boiled down: (§3)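 Liver membranes from male Sprague-Dawley rats (100-150 g), about 30 µg protein per well. Preincubated 10 min at 37 °C with compound in 1.25% DMSO in 50 mM HEPES pH 7.4. Then 6.33 mM pNPP for 30 min at 37 °C, stopped with NaOH. p-Nitrophenol read at 410 nm. Run in triplicate. Reported as percent of untreated control.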

Experiment [4] concerns Mus musculus. Nature of the experiment: Evaluated in vivo for their ability to decrease plasma glucose levels in diabetic C57BL/KsJ ob/ob mouse at a dose 100 mg/kg/day *p indicates <0.05. It counts as functional. The method, boiled down: as §1
Experiment [5] concerns the target T1, Tyrosine-protein phosphatase non-receptor type 1. In words: Inhibition of PTPase activity in rat hepatic membrane at a concentration of 50 uM using pNPP as the substrate. The format is cell membranes, Liver. The method, boiled down:
as §3

Experiment [6] concerns Mus musculus. In words: Evaluated in vivo for their ability to decrease plasma glucose levels in diabetic C57BL/KsJ db/db mouse at a dose 100 mg/kg/day *p indicates <0.05. The format is functional. The method, boiled down:
as §1

For experiment [7], the system named is Mus musculus. Nature of the experiment: Evaluated in vivo for their ability to decrease plasma glucose levels in diabetic C57BL/KsJ ob/ob mouse at a dose 100 mg/kg/day. **p indicates <0.01. It counts as functional. Summed up: as §1
For experiment [8], the target named is T2, Tyrosine-protein phosphatase non-receptor type 1 (Rattus norvegicus). Nature of the experiment: Inhibition of PTPase activity using recombinant r-PTP1B as the enzyme and IR-triphosphopeptide as substrate at 50 uM. The method, boiled down: as §2
Experiment [9] concerns Mus musculus. In words: Evaluated for their ability to decrease plasma insulin levels in mouse at a dose 100 mg/kg/day. **p indicates <0.01. The format is functional. The method, boiled down:
(§4)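 Mice dosed orally once daily for 4 days; plasma glucose and insulin measured and expressed as percent change versus a vehicle-treated group (mean ± SE, 4-6 mice/group). NS is generally less than -15% change. Significance is versus vehicle-treated mice.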

The subject of experiment [10] is Mus musculus. In words: Evaluated in vivo for their ability to decrease plasma glucose levels in diabetic C57BL/KsJ ob/ob mouse at a dose 100 mg/kg/day.,**p indicates <0.01. The format is functional. Summed up: as §4
In experiment [11] the target is T3, Tyrosine-protein phosphatase non-receptor type 1 (Homo sapiens) (UniProt P18031).
T3 sequence (whole entry): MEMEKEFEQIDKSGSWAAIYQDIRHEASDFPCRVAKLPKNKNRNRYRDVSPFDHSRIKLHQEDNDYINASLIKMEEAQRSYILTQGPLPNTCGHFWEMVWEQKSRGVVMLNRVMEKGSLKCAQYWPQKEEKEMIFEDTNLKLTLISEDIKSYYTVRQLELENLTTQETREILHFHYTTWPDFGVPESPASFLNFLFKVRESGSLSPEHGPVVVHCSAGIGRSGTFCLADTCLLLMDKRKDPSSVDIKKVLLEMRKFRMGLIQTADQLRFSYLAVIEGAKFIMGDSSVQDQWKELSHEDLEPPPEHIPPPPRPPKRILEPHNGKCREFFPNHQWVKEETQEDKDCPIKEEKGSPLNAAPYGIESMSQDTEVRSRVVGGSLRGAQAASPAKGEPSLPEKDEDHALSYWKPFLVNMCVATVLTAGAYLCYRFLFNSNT
Nature of the experiment: % inhibition of PTPase activity, recombinant Protein Tyrosine Phosphatase 1b as the enzyme at a concentration 50 uM. The method, boiled down: as §2

Experiment [12] has as its system Mus musculus. In words: Evaluated for their ability to decrease plasma insulin levels in mouse at a dose 100 mg/kg/day.,**p indicates <0.01. It counts as functional. Summed up:
as §4

The test system of experiment [13] is Mus musculus. Nature of the experiment: Evaluated in vivo for their ability to decrease plasma glucose levels in diabetic C57BL/KsJ ob/ob mouse at a dose 100 mg/kg/day, **p indicates <0.01. The format is functional. Summed up: as §4
Experiment [14] has as its system Mus musculus. In words: Evaluated for their ability to decrease plasma insulin levels in mouse at a dose 100 mg/kg/day, **p indicates <0.01. The format is functional. Summed up:
as §4

Experiment [15] concerns Mus musculus. In words: Evaluated in vivo for their ability to decrease plasma glucose levels in diabetic C57BL/KsJ db/db mouse at a dose 100 mg/kg/day, *p indicates <0.05. The format is functional. Summed up:
as §4

In experiment [16] the test system is Mus musculus. In words: Evaluated in vivo for their ability to decrease plasma glucose levels in diabetic C57BL/KsJ ob/ob mouse at a dose 10 mg/kg/day, *p indicates <0.05. The format is functional. Summed up: as §4
In experiment [17] the target is T1, Tyrosine-protein phosphatase non-receptor type 1. Nature of the experiment: Concentration required to inhibit PTPase activity, recombinant r-PTP1B as the enzyme at a concentration 2.5 uM. Summed up: as §2

For `C/C(=C\Cn1sc(=O)[nH]c1=O)c1cccc(OCc2nc(-c3ccc(C(F)(F)F)cc3)oc2C)c1`, the Decrease with Mus musculus [1] was found to be 26%; with Mus musculus [4] it was 29%. In addition, the pIC50 in experiment [2] was 5.42. Further, the inhibition entry in [3] was “Not significant”.

For `C/C(=C\c1cccc(OCc2nc(-c3ccc(C(F)(F)F)cc3)oc2C)c1)Cn1oc(=O)[nH]c1=O`, the Inhibition % in experiment [5] stood at 71%. Further, the Decrease is 36% with Mus musculus [6], 37% in the experiment with Mus musculus [7] and 28% in the experiment with Mus musculus [9]. Besides, the inhibition in experiment [8] is 7%.

Regarding `CCCC/C(=C\Cn1oc(=O)[nH]c1=O)c1cccc(OCc2nc(-c3ccc(C(F)(F)F)cc3)oc2C)c1`, the Decrease is 61% in the experiment on Mus musculus [10] and 88% in the experiment with Mus musculus [12]. Moreover, the inhibition in experiment [11] is 1.4%; in [8], 1.9%.

On to `C/C(=C\Cn1oc(=O)[nH]c1=O)c1cccc(OCc2nc(-c3ccc(C(F)(F)F)cc3)oc2C)c1`, for which the Decrease in the experiment with Mus musculus [13] is listed as 58%; in the experiment with Mus musculus [14] it was 86%; with Mus musculus [15], 62%; with Mus musculus [16], 20%. Besides, the inhibition in experiment [8] was 1.9%; in experiment [3] it was 49%.

For `C/C(=C\Cn1oc(=O)[nH]c1=O)c1cccc(OCC#Cc2cc(C(F)(F)F)cc(C(F)(F)F)c2)c1`, the negative logarithm of the IC50 (pIC50) in [17] is 4.60. The inhibition in experiment [3] came out at 62%.
